Most compounds without a hit are left out; they make up all but 3.7% or so of the library.
KCNQ1 pot – human KCNQ1 channel potentiation or activation; hit rate 0.35% among 310,000; CHO-K1 KCNQ1, thallium flux FluxOR fluorescence; active compounds read high; B-score at 10 µM; P51787;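 active means fluorescence ratio B-score, a plate-corrected score, at least three library SD, with initial intensity B-score within 5 SD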
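Test system: CHO-K1 cells stably expressing KCNQ1 / Medium: assay buffer / Also added: depolarizing K+/Tl+ stimulus, K2SO4 and Tl2SO4 each 12.5 mM in 5x stock / Incubation: 90 min dye loading and 20 min compound exposure, both at room temperature / Signal: thallium influx via FluxOR fluorescence, kinetic imaging / Evaluation: B score of baseline-normalized fluorescence ratio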
Kir21 inh – blocks the mouse Kir2.1 inward-rectifier potassium channel. P35561. HEK293-Kir2.1, FluxOR thallium flux fluorescence; active compounds read low. B-score at 10 µM. hit rate 0.85% among 310,000. AID 1672;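 active means fluorescence ratio B-score at or below minus 3 SD of library scores, with starting-brightness B-score within 2 SD, cut at about -4.2 in these data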;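 further: channel flux triggered by added potassium and thallium sulfate stimulus; B-score of peak minus minimum fluorescence over baseline after thallium stimulus; more negative B-score means stronger Kir2.1 block with less thallium influx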
KCNK9 block – human KCNK9 channel inhibition; Q9NPC2; HEK293 KCNK9, FluxOR thallium flux fluorescence; active compounds read low; B-score at 10 µM; hit rate 1.2% among 310,000; AID 488922;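 active means ratio B-score over 3 SD below the library mean, with starting fluorescence within 5 SD of its mean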;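 further: negative B-score means less thallium flux so channel inhibition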
Target sequence (Q9NPC2 whole entry, looked up): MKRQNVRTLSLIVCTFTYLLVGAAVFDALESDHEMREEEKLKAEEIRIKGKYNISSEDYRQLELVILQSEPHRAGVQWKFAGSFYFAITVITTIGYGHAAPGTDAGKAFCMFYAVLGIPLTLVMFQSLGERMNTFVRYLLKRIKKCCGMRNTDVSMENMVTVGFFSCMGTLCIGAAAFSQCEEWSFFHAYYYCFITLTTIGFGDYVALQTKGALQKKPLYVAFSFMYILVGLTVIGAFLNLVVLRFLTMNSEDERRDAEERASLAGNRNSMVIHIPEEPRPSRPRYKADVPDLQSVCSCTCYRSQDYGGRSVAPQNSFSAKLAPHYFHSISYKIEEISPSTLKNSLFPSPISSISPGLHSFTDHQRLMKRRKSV
KCNK3 block – human KCNK3 channel inhibition, primary screen; CHO-KCNK3 thallium flux, FluxOR fluorescence; active compounds read low; B-score at 10 µM; hit rate 0.84% among 340,000;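 active means B-score under library mean minus 4 SD, starting fluorescence ratio at most library mean plus 5 SD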;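 further: more negative B-score means stronger inhibition of thallium flux through KCNK3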
hERG protect – shields human hERG channel from block by proarrhythmic agents; Q12809; CHO-hERG, FluxOR thallium flux, dofetilide IC70 present; activation (rescue from dofetilide block), less the hit threshold, % at 10 µM; hit rate 0.51% among 310,000;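 active means activation above the mean of controls blocked by dofetilide plus 5 SD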;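 further: thallium influx through hERG after potassium depolarization seen as dye fluorescence rise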
KCNQ1 block – inhibitors of human KCNQ1 potassium channel; P51787; CHO-K1 KCNQ1, FluxOR thallium flux fluorescence; active compounds read high; B-score at 10 µM; hit rate 1.3% among 310,000;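 active means compounds whose thallium flux B-score, printed positive for inhibition, exceeds three library SD while starting fluorescence stays within three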;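 further: channel opened by potassium depolarization with thallium stimulus after 20 min compound exposure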
KCNK3 confirm – confirmation of human KCNK3 two-pore domain potassium channel inhibitors. shares compounds with KCNK3 block. CHO-KCNK3 thallium flux, FluxOR fluorescence; 0% buffer, 100% carvedilol maximal block. ratio percent of control, % at 10 µM. hit rate 99% among 2,400;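 active means ratio percent of control, averaged over triplicates, above buffer control mean plus 5 SD, cut at about 64% in these data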;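 further: ratio is the fluorescence rise from min to max over baseline after thallium stimulus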
KCNK3 uninduced – activity in cells without induced KCNK3 expression | AID 651747 | thallium flux ratio (lower = more inhibition) at 10 µM | shares compounds with KCNK3 block | non-induced KCNK3 parental cells, FluxOR thallium flux; active compounds read low | hit rate 40% among 2,400;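 active means thallium flux ratio, averaged over three wells, more than 5 SD below the buffer control mean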;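 further: host cells are CHO cells without KCNK3 induction; ratio is peak minus trough fluorescence over baseline then normalized to buffer controls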
Active calls of the source: *; i = inactive; · = no result given.

SMILES	KCNQ1 pot	Kir21 inh	KCNK9 block	KCNK3 block	hERG protect	KCNQ1 block	KCNK3 confirm	KCNK3 uninduced
CCSc1nc2ccccc2c(=O)n1CCc1ccc(OC)c(OC)c1	i	0.65	i	-9.4*	-13	i	98*	i
C[C@H](CO)N1C[C@H](C)[C@@H](CN(C)S(=O)(=O)c2ccccc2)Oc2c(NC(=O)CCC(F)(F)F)cccc2C1=O	·	·	·	-12*	·	·	110*	i
O=[N+]([O-])c1c(Nc2ccc(O)cc2)cc(Cl)c2nonc12	i	-6.5*	i	-11*	-30	9*	164*	0.054*
Cc1ccc([N+](=O)[O-])c(OCCCN2CCC(Cc3ccccc3)CC2)c1	i	-9.9*	i	-8.8*	-19	7*	119*	0.13*
O=C(N/N=C/c1c[nH]c2ccccc12)c1ccn(Cc2ccc(Cl)cc2)n1	i	0.97	i	-11*	-16	i	98*	0.15*
Cc1onc(-c2ccccc2)c1-c1ccnn1S(=O)(=O)c1ccc(Cl)cc1	i	-3.6	i	-9.4*	-11	i	103*	i
CCOC(=O)/C(C#N)=C/C=C1\C=Cc2ccccc2N1CC	i	0.44	i	i	-6	i	·	·
O=C(NNC(=O)C1CC1)c1cc(=O)[nH]c2ccccc12	·	·	·	i	·	·	·	·
CCN(CC)C(=O)C1CCCN(c2ccc([N+](=O)[O-])cc2/C=N/NC(=O)c2cccc(O)c2)C1 (centres undefined)	i	1.3	i	-14*	-8	i	91*	i
Cc1cc2oc(=O)cc(CN(C)Cc3cccc(F)c3)c2cc1C	i	0.07	i	-8.7*	-8	i	112*	i
CCOc1cc(Cl)c(S(=O)(=O)NCCCn2ccnc2)cc1Cl	i	-1.3	i	i	-12	i	·	·
Cc1cc(C)n2nc(C(=O)OCC(=O)c3ccc(F)cc3)nc2n1	i	-0.04	i	i	-8	i	·	·
CCOc1ccccc1CNC(c1ccccc1)c1ccccc1	i	-1.5	i	-10*	-12	i	67*	0.16*
Cc1ccc(C(=O)OCC(=O)NCc2cccs2)c(C)c1	i	-0.51	i	i	-11	i	·	·
CCOCCCNC(=O)/C(C#N)=C/c1ccc(Cl)c([N+](=O)[O-])c1	i	0.92	i	-9.1*	-22	i	122*	0.12*
COC(=O)c1ccc(CN2CCN(CCc3ccccc3)C(CCO)C2)cc1 (centres undefined)	i	-0.15	i	i	-15	i	·	·
Cc1cccc(C)c1NC(=O)CN(C)CC(=O)Nc1ccc(F)c(Cl)c1	i	0.09	i	-12*	2	i	82*	i
O=C1c2cccc3cccc(c23)C(=O)N1CCc1ccccc1	i	0.49	i	-9.6*	-3	i	118*	i
Cc1cc(=O)[nH]c(SCC(=O)Nc2cccc(S(=O)(=O)N3CCOCC3)c2)n1	·	·	·	i	·	·	·	·
Cc1ccc2nc(-c3ccncc3)cc(-c3ccccc3)c2c1	i	0.43	i	i	-11	i	·	·
COc1cccc(C(=O)Nc2ccc(-c3nc4ccccc4o3)c(O)c2)c1	i	-1	i	i	-6	i	·	·
COc1ccc(N2CCN(C(=O)Cc3cccs3)CC2)cc1	i	-0.15	i	-9.5*	3	i	75*	i
O=C(CN1C(=O)c2ccccc2S1(=O)=O)Nc1ccon1	i	-1.2	i	i	-14	i	·	·
Nc1cc(S(=O)(=O)N2CCCCC2)ccc1Oc1ccc(Cl)cc1	i	1.1	i	-9*	-23	i	112*	i
COc1ccc(N2C(=O)CC(N3CCN(S(=O)(=O)c4cc(C)ccc4C)CC3)C2=O)cc1 (centres undefined)	i	1.3	i	i	-5	i	·	·
SMILES	KCNQ1 pot	Kir21 inh	KCNK9 block	KCNK3 block	hERG protect	KCNQ1 block	KCNK3 confirm	KCNK3 uninduced
COc1ccccc1NC(=O)c1ccc(-c2nn(C)c(=O)c3ccccc23)cc1	i	0.16	i	-9.9*	-19	i	96*	i
Cc1ccc(C(=O)NC(=S)NNC(=O)c2ccccc2O)cc1	i	-0.33	i	i	-12	i	·	·
CC(C)(CNC(=S)NCCc1ccccc1)CNC(=S)NCCc1ccccc1	i	1.8	i	-9.4*	-19	14*	116*	0.1*
CC(C)(C)NC(=O)COc1coc(CN2CCN(C(=O)c3ccco3)CC2)cc1=O	i	-3.2	i	i	-16	i	·	·
CCOc1ccc(OCC)c(S(=O)(=O)n2cnc(C)c2)c1	i	-0.78	i	-8.8*	-9	i	82*	i
CCCCn1c(N)c(-c2nc3ccccc3s2)c2c([N+](=O)[O-])nn(CC)c(=O)c21	i	2	i	-11*	-6	i	122*	0.13*
O=C(c1ccc(-c2ccccc2)cc1)N1CCN(c2ccccc2F)CC1	i	0.93	i	-9.2*	-9	i	108*	i
COC(=O)c1sccc1NC(=S)N1CCC(C)CC1	i	0.15	i	i	-15	i	·	·
Cc1cc(C)nc(NC(=NCCc2c[nH]c3ccccc23)NC(=O)Nc2ccc(Cl)c(Cl)c2)n1	i	2.5	i	i	-9	i	·	·
Cc1nn(S(=O)(=O)c2ccccc2)c(C)c1Sc1ccc([N+](=O)[O-])cc1	i	0.23	i	i	-11	i	·	·
O=C(COc1cccc(C(F)(F)F)c1)N1CCN(c2ccc(O)cc2)CC1	i	-0.02	i	i	-14	i	·	·
CSCC[C@H](NC(=O)c1ccc(Cl)c(S(=O)(=O)N2CCCC2)c1)c1nc2ccccc2[nH]1	i	-0.09	i	-11*	0	i	107*	i
COc1cc(CN(C)C(=O)C2CCN(S(=O)(=O)c3cccs3)CC2)ccc1OC(F)F	·	·	·	i	·	·	·	·
CCN(c1ccc(OC)cc1)S(=O)(=O)c1ccc(-c2cc(C)no2)s1	i	-0.86	i	-12*	0	i	119*	i
O=C(NCCSc1c[nH]c2ccccc12)c1ccc(Br)o1	i	0.42	-7.9*	-11*	-9	i	98*	i
